IC50 data for six compounds are collected here from ChEMBL document CHEMBL1144974, “Design, synthesis, and activity of novel cis- and trans-3,6-disubstituted pyran biomimetics of 3,6-disubstituted piperidine as potential ligands for the dopamine transporter” (Bioorg Med Chem Lett, 2003).

The species named for test [1] is Rattus norvegicus. Nature of the test: Inhibition of [3H]DA dopamine (DA) reuptake activity. It counts as functional.
Test [2] deals with Sodium-dependent serotonin transporter (Rattus norvegicus, UniProt P31652). The test is described as follows: Inhibition of binding of [3H]citalopram to (SERT) serotonin transporter in rat striatum. Type of test: tissue-based.
Sequence of Sodium-dependent serotonin transporter (P31652 whole entry): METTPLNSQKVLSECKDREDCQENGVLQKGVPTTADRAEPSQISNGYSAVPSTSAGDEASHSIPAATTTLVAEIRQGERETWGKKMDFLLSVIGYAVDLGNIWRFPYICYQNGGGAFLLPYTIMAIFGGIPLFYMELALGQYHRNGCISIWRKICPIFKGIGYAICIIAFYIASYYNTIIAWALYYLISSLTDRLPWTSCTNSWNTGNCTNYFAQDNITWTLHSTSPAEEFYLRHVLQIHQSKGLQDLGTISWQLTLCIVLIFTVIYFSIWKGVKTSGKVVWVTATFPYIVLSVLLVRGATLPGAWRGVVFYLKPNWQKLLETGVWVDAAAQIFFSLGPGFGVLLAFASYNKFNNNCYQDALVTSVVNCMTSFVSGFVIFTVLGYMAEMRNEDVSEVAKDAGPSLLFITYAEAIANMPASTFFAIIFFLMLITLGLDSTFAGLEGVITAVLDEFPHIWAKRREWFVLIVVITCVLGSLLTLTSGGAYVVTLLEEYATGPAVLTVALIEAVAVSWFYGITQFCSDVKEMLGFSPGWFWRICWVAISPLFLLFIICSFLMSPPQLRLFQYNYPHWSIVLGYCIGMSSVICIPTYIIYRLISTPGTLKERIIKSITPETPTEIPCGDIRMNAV
Test [3] addresses Norepinephrine transporter (Rattus norvegicus, UniProt Q9WTR4). Nature of the test: Inhibition of binding of [3H]nisoxetine to (NET) norepinephrine transporter in rat striatum. It counts as tissue-based. In a few lines: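 Radioligand displacement of [3H]nisoxetine labelling NET; other binding conditions are referred to earlier work. Values are means ± SEM of three independent experiments, each assayed in triplicate.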

Test [4] concerns the target Sodium-dependent dopamine transporter (Rattus norvegicus, UniProt P23977). The test is described as follows: Inhibition of binding of [3H]WIN-35 428 to (DAT) dopamine transporter in rat striatum. It counts as tissue-based.

Sequence of Sodium-dependent dopamine transporter (P23977 whole entry): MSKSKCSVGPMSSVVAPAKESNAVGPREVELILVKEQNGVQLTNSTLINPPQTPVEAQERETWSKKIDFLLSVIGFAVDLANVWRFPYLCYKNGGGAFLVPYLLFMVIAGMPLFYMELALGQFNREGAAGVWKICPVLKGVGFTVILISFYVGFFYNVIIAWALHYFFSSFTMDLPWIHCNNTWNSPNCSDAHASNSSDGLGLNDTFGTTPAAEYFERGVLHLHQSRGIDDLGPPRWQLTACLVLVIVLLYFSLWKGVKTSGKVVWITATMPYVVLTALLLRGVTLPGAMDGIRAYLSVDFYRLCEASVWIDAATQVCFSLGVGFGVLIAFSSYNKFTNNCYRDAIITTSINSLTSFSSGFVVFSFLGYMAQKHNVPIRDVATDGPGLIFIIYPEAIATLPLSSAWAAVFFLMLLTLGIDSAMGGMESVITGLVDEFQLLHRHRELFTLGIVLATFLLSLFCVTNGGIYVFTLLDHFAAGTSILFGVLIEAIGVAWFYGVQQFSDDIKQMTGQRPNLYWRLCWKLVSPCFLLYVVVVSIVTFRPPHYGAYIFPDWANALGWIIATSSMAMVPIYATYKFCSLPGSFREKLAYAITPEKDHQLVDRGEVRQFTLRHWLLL
Sequence of Norepinephrine transporter (Q9WTR4 whole entry): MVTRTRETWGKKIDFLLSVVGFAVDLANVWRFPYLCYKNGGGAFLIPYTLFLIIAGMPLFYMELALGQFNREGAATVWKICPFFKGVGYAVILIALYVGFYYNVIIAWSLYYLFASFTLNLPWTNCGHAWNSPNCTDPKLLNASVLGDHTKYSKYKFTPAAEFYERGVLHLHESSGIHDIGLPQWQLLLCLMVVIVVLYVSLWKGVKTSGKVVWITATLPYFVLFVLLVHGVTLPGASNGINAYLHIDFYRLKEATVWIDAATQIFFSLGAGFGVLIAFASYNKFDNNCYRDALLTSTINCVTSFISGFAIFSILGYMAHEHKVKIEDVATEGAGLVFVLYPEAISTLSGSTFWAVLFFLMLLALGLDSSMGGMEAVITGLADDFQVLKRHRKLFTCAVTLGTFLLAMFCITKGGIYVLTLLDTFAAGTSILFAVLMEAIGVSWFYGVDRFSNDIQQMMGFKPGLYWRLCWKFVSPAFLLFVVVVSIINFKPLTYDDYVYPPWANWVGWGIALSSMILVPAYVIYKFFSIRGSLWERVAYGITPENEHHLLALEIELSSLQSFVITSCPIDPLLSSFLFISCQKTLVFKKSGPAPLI

Consider `Fc1ccc(CNC2CCC(C(c3ccccc3)c3ccccc3)NC2)cc1` (configuration not stated), for which the half-maximal inhibitory concentration (IC50) (in general, the concentration needed to halve the response being measured) in test [1] is 45.7 nM; in test [2], 2220 nM; in test [3], 1020 nM; in test [4] it was 32.5 nM.

With `O=[N+]([O-])c1ccc(CNC2CCC(C(c3ccccc3)c3ccccc3)OC2)cc1` (racemic), the values for the IC50 in test [1] and in test [4] were 102 nM and 38.3 nM, respectively.

In the case of `COc1ccc(CNC2CCC(C(c3ccccc3)c3ccccc3)OC2)cc1` (racemic), the IC50 in test [1] worked out at 59.5 nM; in test [4], 84 nM.

Consider `N#Cc1ccc(CNC2CCC(C(c3ccccc3)c3ccccc3)OC2)cc1` (racemic), for which the IC50 turned out to be 863 nM in test [2] and 1580 nM in test [3].

`Fc1ccc(CNC2CCC(C(c3ccccc3)c3ccccc3)OC2)cc1` (racemic): the IC50 in test [1] was 156 nM; in test [2] it was 1860 nM; in test [3] it was 232 nM; in test [4] it was 163 nM.

In the case of `Fc1ccc(CNC2CCC(C(c3ccccc3)c3ccccc3)OC2)cc1` (single isomer, unassigned), the IC50 in test [2] was 8410 nM; in test [3] it was 12700 nM; in test [4] it was 313 nM.
